Tested on: MS2 coat protein
Test: apparent Kd, MS2 coat protein; higher = weaker binding; RNA-MaP array; theophylline 2 mM where present
In short: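 Stalled E. coli RNA polymerase transcribed the designs on Illumina sequencing-chip clusters. SNAP-549-labelled MS2 coat protein was titrated from 0.7 or 1.5 nM, doubling to 3 µM, without and then with constant ligand, in 100 mM Tris-HCl pH 7.5, 80 mM KCl, 4 mM MgCl2, BSA, DTT, yeast tRNA and Tween-20. Per-cluster binding curves were fitted to green signal normalised to red-channel RNA signal and control-cluster median Fmax. The apparent Kd is the median of the filtered fits.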

[1] = designed as: OFF switch for theophylline, no ligand
[2] = ligand present: theophylline, designed as: OFF switch for theophylline
[3] = designed as: ON switch for theophylline, no ligand
[4] = ligand present: theophylline, designed as: ON switch for theophylline

Row | Sequence | apparent Kd [1] [nM] | apparent Kd [2] [nM] | apparent Kd [3] [nM] | apparent Kd [4] [nM]
1 | ACAUGAGGAUCACCCAUGUUCCUCAUUGAUACCAGUGAAUUUAGACGCCCUUGGCAGCGAGUUUAAGAAGAAGAAGUUUUUUUUU | 667 | 895 | – | –
2 | AGUGUUAUAACUGAUACCAGACCUUUGCUUAUACAUGAGGAUCACCCAUGUAAAAUGGCGGUCCCUUGGCAGCAGAGAAUACACA | – | – | 33.5 | 12.5
3 | UCGUGAGUUUCGGAUACCAGUGUUGUCGAUACAUGAGGAUCACCCAUGUUAGAGGAUGUACACCCUUGGCAGCCGGCUGUGGCGG | – | – | 18.6 | 11.3
4 | CGAGUCCGCUGAUGGGCUAAGUCAGGUGAUACCAGCCACUCCCGCGGCCCUUGGCAGCACAUGAGGAUCACCCAUGUAGGGCUUG | 19.6 | 338 | – | –
5 | CUCGAGUUAUGAGAUACCAGACUAUAGUUUACAUGAGGAUCACCCAUGUUAUGGGUGGUAGUCCCUUGGCAGCUCAUAUGUUUAA | 225 | 812 | – | –
6 | UGACAUUGCUCAGAUACCAGACAUGAGGAUCACCCAUGUACCAAGGUAAAGAAAUAACGUGUCCCUUGGCAGCUGAGCAAUGUCU | 10.1 | 98.8 | – | –
7 | UGUAUGUGAUCUGAUACCAGUCCCUUGGCAGCAACAUGAGGAUCACCCAUGUAGAUACCAGACCCUUGGCAGCAGAUCGCAUACU | – | – | 9.06 | 8.27
8 | AUACCUAAUGUUACGUUUUCCUUUUCAGAUACCAGACUUUACGUUGUCCCUUGGCAGCUGUAUUACAUGAGGAUCACCCAUGUUG | – | – | 22 | 29.7
9 | AGAUUACAUGUUUUAAUAAGAUAAACUGAUACCAGUGUAUAUAUUCACCCUUGGCAGCAGCAACAUGAGGAUCACCCAUGUAUUA | – | – | 16 | 15.2
10 | AUAAGUACGUCAGAUACCAGACAGCCAGACUUACAUGAGGAUCACCCAUGUGGAUGGACGGUCCCUUGGCAGCUGGCCGCAAAAG | – | – | 213 | 14.2
11 | UGUAACAUGAGGAUCACCCAUGUAAGUGAUACCAGAUAAGUAGUAGUCCCUUGGCAGCAUAUUGGGCAAGUGUAUAGUCUAUACG | – | – | 49.8 | 53.5
12 | AUCGUACCUGAGGAUACCAGCAUGUGAUCAUAACAUGAGGAUCACCCAUGUAAUCAGUGAUGCCCUUGGCAGCUUAGUCGAUACA | – | – | 75.5 | 45.2
13 | GACAUGAGGAUAGAUACCAGCGACAUGAGGAUCACAUGAGGAUCACCCAUGUGUAGUAUACGCCCUUGGCAGCUAACAUGAGGAU | – | – | 108 | 94
14 | UUAUUUAUAAUGGAUACCAGUCGUAUGGCCCGGCAUCCUGACAUGAGGAUCACCCAUGUCGACCCUUGGCAGCUGUUAUGGGUUU | 13.5 | 20 | – | –
15 | AGACAUGAGGAUCACCCAUGUAGCAUGGAUACCAGAUCCAGAUUUAUCCCUUGGCAGCUGUGGUACAGUGAUGGAUUGCUCCUAG | 79 | 122 | – | –
16 | GCACUACAUGAGGAUCACCCAUGUGCAGAUACCAGAGGUGUAUGCCUCCCUUGGCAGCUGCGUCGCUCUGGAAGCCUAUUGGUUU | – | – | 15.6 | 20.9
17 | AUUAUCAUGGUCAUAUAUAUUUCGUCAGAUACCAGACUAGAUAUAGUCCCUUGGCAGCUGUUACAUGAGGAUCACCCAUGUUAUA | 116 | – | – | –
18 | ACGUCCAGGUUAAUCGUGGACAUGGUCGAUACCAGUAUUUUAAUCUACCCUUGGCAGCGACAUGAGGAUCACCCAUGUGCGAUGA | 12.5 | 23.4 | – | –
19 | ACUUUGUCGGGUGAUACCAGCCUCGGCACAUCUCGUGCCGAACAUGAGGAUCACCCAUGUGGCCCUUGGCAGCACAUGACAAAUC | – | – | 341 | 59.5
20 | AAUAACAUGAGGAUCACCCAUGUAAAAGAUACCAGAGUGAUGAUCCUCCCUUGGCAGCUUAAUAACGCUAUUGGAAACAAUAGCG | – | – | 78.2 | 122
21 | ACAUGAAGAACAGCGGUGGGCGCGCUCGAUACCAGUACUUUGAUAUACCCUUGGCAGCGACAUGAGGAUCACCCAUGUGAGAUGA | 18.7 | 27.2 | – | –
22 | UACAGUACAACAGAUACCAGACAGUACUCUAGAUUGCAACAUGAGGAUCACCCAUGUAUAGUCCCUUGGCAGCUGUAAUGGGUGA | – | – | 180 | 441
23 | GGAAUUAAGACUGAUACCAGUCAAGAUAAUCAUAAGAAUAAACAUGAGGAUCACCCAUGUGACCCUUGGCAGCAGACUAAUACCG | – | – | 31 | 29.6
24 | AUGUCGUUGAAUAUAGCGGCUUGGUGUGAUACCAGAAUGAUCUAAUUCCCUUGGCAGCAUUACAUGAGGAUCACCCAUGUUCAGG | – | – | 24 | 23.9
25 | AUGCACCUCGUCCAGGCAAUCUUUAGUGAUACCAGCUAACUCCUUGGCCCUUGGCAGCACAUGAGGAUCACCCAUGUGCGACAUC | 11.9 | 14 | – | –
26 | ACAUGAGGAUCACCCAUGUUCCUCAUUGAUACCAGUGAAUUUAGACGCCCUUGGCAGCGAGUUUUUUUAUAAGUUUUUUUUUUUU | 665 | 1160 | – | –
27 | UCCUUAGAUACUGAUACCAGACUACAGUAAACAUGAGGAUCACCCAUGUUUGAUCACUAAGUCCCUUGGCAGCAGGUACAUGGGA | – | – | 11.3 | 9.08

Row | Sequence | apparent Kd [1] [nM] | apparent Kd [2] [nM] | apparent Kd [3] [nM] | apparent Kd [4] [nM]
28 | UUAAAUGUGACGGAUACCAGCGUGUUGUAGAACAUGAGGAUCACCCAUGUAGUGAUCAUGCGCCCUUGGCAGCUGGUAUGUUUGA | – | – | 379 | 607
29 | UGACAUUGCUCAGAUACCAGACAUGAGGAUCACCCAUGUGCCAACGUACAAAUAAUAAAUGUCCCUUGGCAGCUGAGCAAUGUCU | 11.4 | 35 | – | –
30 | UGUAUGUGAUUUGAUACCAGAUCAGCUGGUUAUACAUGAGGAUCACCCAUGUUACUUUGGGUCCCUUGGCAGCAAAUCGCAUACU | – | – | 487 | 28.4
31 | GCAAUAACGAUUGAUACCAGCAUGUUAACAUGAGGAUCACCCAUGUUAAGGAUAACAUAAUGCCCUUGGCAGCAACGGAAAGCCG | – | – | 24.3 | 14
32 | CGCUACGUAACUGAUACCAGUGUACUGACAUGAGGAUCACCCAUGUUGGGUUUUGUUGUACACCCUUGGCAGCAGAAUCGUAGCG | 70.3 | 95.3 | – | –
33 | GAUGAUAUUGCAGAUACCAGACACAUGAGGAUCACCCAUGUCGCUGAGUUGCUGGAUCGUGUCCCUUGGCAGCUGCGAUAUCAUC | 19.5 | 180 | – | –
34 | GGUGGCUGGACUGAUACCAGCCACCACCGAUAGACCACAUGAGGAUCACCCAUGUUGGGUGGCCCUUGGCAGCAGUCUAGCUGCC | – | – | 561 | 1240
35 | AUAACAUGAGGAUCACCCAUGUUGAGUGAUACCAGACUAUGUAAUGUCCCUUGGCAGCACAAGUAAAGUUAUAAAUAAUGAUAGA | – | – | 57.2 | 25.1
36 | GAUGAUAUUGCAGAUACCAGACACAUGAGGAUCACCCAUGUCGUUGGGUCGCUGGGUCGUGUCCCUUGGCAGCUGCGAUAUCAUC | 30.7 | 263 | – | –
37 | ACAUGAGGGAUGGAUACCAGCGACAUGAGGAUCACCCAUGUAUGAGGAUCAGCCAUGUUAUGCCCUUGGCAGCCACGAACAUCAG | 26.6 | 226 | – | –
38 | GCACCAGGUACGGAUACCAGACUCUGCCGAUUGGGUGAACAUGAGGAUCACCCAUGUUAGGUCCCUUGGCAGCCGUACCUGGUGC | 28.3 | 487 | – | –
39 | CGGCCCUCACAUGAGGAUCACCCAUGUGAUACCAGCCUGGAAACAGGCCCUUGGCAGCACAGGUCAUCAAAAGAUGACCAAGCCG | 12.5 | 63.9 | – | –
40 | GAUAGUUGAAGGGAUACCAGCCUGGACAUGAGGAUCACCCAUGUAGCAUGUUUGAAACUGGGCCCUUGGCAGCCCAUAUUGUGUA | – | – | 22.4 | 14.4
41 | UCGUGUAUAACGGAUACCAGUGAGAAGGAUACAUGAGGAUCACCCAUGUGAGUUGAUGUACACCCUUGGCAGCUGUAUAUAUCUA | – | – | 75.5 | 49.6
42 | ACGUCCCGUUUACUCGUGGGUUAGGUCGAUACCAGUAUUCAAACUUACCCUUGGCAGCGACAUGAGGAUCACCCAUGUGCGAAGA | 17.6 | 99.5 | – | –
43 | GGCUAGUGCAUCGAUACCAGCUACAUGAGGAUCACCCAUGUAGGAAGGGUGGUACUCGAUAGCCCUUGGCAGCGAACACCUCCGG | 16.1 | 31.4 | – | –
44 | AGUACUCGAACGGAUACCAGCCGGACAUGAGGAUCACCCAUGUCCUACCAUGGUUCGGUUGGCCCUUGGCAGCCGUUCGUGUACA | – | – | 225 | 20.2
45 | ACGAACUGUAGUGAUACCAGACGUACAUGAGGAUCACCCAUGUUGUAAACAUGGUGAAUAGUCCCUUGGCAGCACAGUUAGUUCG | 182 | 738 | – | –
46 | AUCGUACCUGGUGAUACCAGCAAUUGCUCGUGACAUGAGGAUCACCCAUGUGGCCAGUGAUGCCCUUGGCAGCAUGGUCGGUGCA | – | – | 164 | 89.3
47 | ACAUGAGGAUCACCCAUGUAAGGUCUUGAUACCAGACGAGAAGUAGUCCCUUGGCAGCAAAUACGUGAGGGUCACACAUGUGUAA | 23 | 46 | – | –
48 | ACUCGGUGUUUGUUGCUCCGAGUACGUGAUACCAGUUAAUUUUAUGGCCCUUGGCAGCAUGGGACAUGAGGAUCACCCAUGUUUA | – | – | 375 | 396
49 | GAUGAACUAUUUGAUACCAGACUACAUGAGGAUCACCCAUGUGAGUUUAUACUUCAGUCAGUCCCUUGGCAGCAAAUAGUUUAUC | 44.9 | 99.3 | – | –
50 | AUAAGUAAGUUUUCGUGUUUUAUUACAGAUACCAGACUAUACGUUGUCCCUUGGCAGCUGGAUUACAUGAGGAUCACCCAUGUUG | 24.5 | 54.3 | – | –
51 | UCGCUCGCCGGAAGGCGAGCGAGUUGCGAUACCAGCCCGGAAACGGGCCCUUGGCAGCGCACAUGAGGAUCACCCAUGUCAUGUU | 19.4 | 26.2 | – | –
52 | CAGAACAUGAGGAUCACCCAUGUCAGGGAUACCAGCUCAGACAUGGGCCCUUGGCAGCUCUGUGGCUGACGAAAGUCAGCAUCUG | – | – | 60.8 | 185
53 | ACACAUGAGGAUCACCCAUGUUCAAUAGAUACCAGUGAUACGGUGCACCCUUGGCAGCUGUUGCUGAGUGAUGGUUCCCUCGGUA | – | – | 41.3 | 65.4
